Assay results taken from ChEMBL document CHEMBL1147644, “Dipeptide nitrile inhibitors of cathepsin K” (Bioorg Med Chem Lett, 2006).

Tests used:
Procathepsin L = Procathepsin L (Homo sapiens, UniProt P07711); test: Inhibition of recombinant human cathepsin L
Cathepsin K = molecular target: T1, Cathepsin K (Homo sapiens, UniProt P43235); test: Inhibition of recombinant human cathepsin K
T1 sequence (P43235 whole entry): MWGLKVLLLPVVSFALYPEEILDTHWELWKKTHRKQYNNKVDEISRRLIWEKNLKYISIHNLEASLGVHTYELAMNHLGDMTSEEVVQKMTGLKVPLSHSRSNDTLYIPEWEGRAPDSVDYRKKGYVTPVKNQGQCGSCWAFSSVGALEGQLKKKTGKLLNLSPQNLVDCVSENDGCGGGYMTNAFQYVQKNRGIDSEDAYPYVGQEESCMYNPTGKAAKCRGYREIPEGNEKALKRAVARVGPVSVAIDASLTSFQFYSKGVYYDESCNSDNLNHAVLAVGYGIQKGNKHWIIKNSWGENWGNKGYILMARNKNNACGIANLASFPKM

Cathepsin S = Cathepsin S (Homo sapiens, UniProt P25774); test: Inhibition of recombinant human cathepsin S
Sequence of Cathepsin S (P25774 whole entry): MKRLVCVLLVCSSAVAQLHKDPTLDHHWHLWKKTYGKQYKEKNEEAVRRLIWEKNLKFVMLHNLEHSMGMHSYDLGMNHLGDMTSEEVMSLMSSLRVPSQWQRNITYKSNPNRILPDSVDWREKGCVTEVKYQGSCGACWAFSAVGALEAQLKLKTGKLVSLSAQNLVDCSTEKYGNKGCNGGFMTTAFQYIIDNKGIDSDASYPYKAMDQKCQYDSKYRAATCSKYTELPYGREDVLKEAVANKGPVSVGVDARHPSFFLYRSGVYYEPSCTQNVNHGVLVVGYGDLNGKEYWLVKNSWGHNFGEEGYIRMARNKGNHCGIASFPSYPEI

[1] = Clearance in rat; assay type: ADME, organism-based; conditions: in vivo
Method in brief: (§1)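 Cassette dosing of six compounds to conscious, fed, permanently cannulated rats. IV bolus of 1 mg kg^-1 in N-methyl-2-pyrrolidone/PEG200 (30:70, v/v). Oral dose of 3 mg kg^-1, dissolved or suspended with sonication in 1% tartaric acid plus 1% carboxymethyl cellulose in water. Same animals received both routes, with a 48 h washout between them. Femoral arterial blood sampled over 24 h. Plasma extracted by acetonitrile precipitation and parent drug quantified by HPLC/MS.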

[2] = Terminal half life in rat; assay type: ADME, organism-based; conditions: in vivo; method in brief: as §1
[3] = Volume of distribution in rat; assay type: ADME, organism-based; conditions: in vivo, read-out: Vss; method in brief: as §1
Rattus norvegicus = test: Cmax in rat at 3 mg/kg, po normalized to 1 mg/kg; assay type: ADME, organism-based; design: dose 3 mg/kg, route oral; conditions: in vivo; method in brief: as §1
[4] = Oral bioavailability in rat; assay type: ADME, organism-based; conditions: in vivo; method in brief: as §1

Sequence of Procathepsin L (P07711 whole entry): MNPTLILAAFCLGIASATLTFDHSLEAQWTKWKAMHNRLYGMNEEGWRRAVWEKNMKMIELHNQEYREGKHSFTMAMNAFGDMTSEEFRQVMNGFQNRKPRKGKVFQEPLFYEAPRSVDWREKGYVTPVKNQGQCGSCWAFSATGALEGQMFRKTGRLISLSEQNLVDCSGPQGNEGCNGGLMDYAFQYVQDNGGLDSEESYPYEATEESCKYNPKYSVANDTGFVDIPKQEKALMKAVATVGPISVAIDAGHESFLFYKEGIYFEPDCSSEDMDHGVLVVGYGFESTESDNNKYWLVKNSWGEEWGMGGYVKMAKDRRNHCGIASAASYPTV

| Compound | IC50 (Procathepsin L) [nM] | IC50 (Cathepsin K) [nM] | IC50 (Cathepsin S) [nM] | clearance [1] [mL/min/kg] | half-life [2] [h] | Vd [3] [L/kg] | Cmax (Rattus norvegicus) [nM] | bioavailability [4] [%] |
| --- | --- | --- | --- | --- | --- | --- | --- | --- |
| Cc1ccc(C[C@@H](C#N)NC(=O)[C@H](CC(C)C)NC(=O)OCc2ccccc2)cc1 | 9900 | 48 | > 10000 |  |  |  |  |  |
| CC(C)C[C@H](NC(=O)OCc1ccccc1)C(=O)N[C@H](C#N)COC(C)(C)C | 2800 | 240 | 900 |  |  |  |  |  |
| CC(C)C[C@H](NC(=O)OCc1ccccc1)C(=O)N[C@H](C#N)COCc1ccccc1 | 1700 | 9 | 969 | 45 | 2.2 | 4.6 | 44.3 | 26.4 |
| COc1ccc(C[C@@H](C#N)NC(=O)[C@H](CC(C)C)NC(=O)OCc2ccccc2)cc1 | 1100 | 63 | 700 |  |  |  |  |  |
| Cc1cccc(C[C@@H](C#N)NC(=O)[C@H](CC(C)C)NC(=O)OCc2ccccc2)c1 | 7700 | 120 | 2300 |  |  |  |  |  |
| CC(C)C[C@H](NC(=O)C(C)(C)Nc1ccc(Cl)cc1)C(=O)N[C@H](C#N)COCc1ccccc1 | 190 | 430 | 41 |  |  |  |  |  |
| CC(C)C[C@H](NC(=O)CN1CCN(c2ccncc2)CC1)C(=O)N[C@H](C#N)COCc1ccccc1 | 330 | 9 | 180 | 320 | 1 | 18 | 2.5 | 3.5 |
| CC(C)C[C@H](NC(=O)c1cc2ccccc2[nH]1)C(=O)N[C@H](C#N)COCc1ccccc1 | 154 | < 1 | 29 |  |  |  |  |  |
| Cc1nccn1CC(=O)N[C@@H](CC(C)C)C(=O)N[C@H](C#N)COCc1ccccc1 | 660 |  | 240 |  |  |  |  |  |
| CC(C)C[C@H](NC(=O)c1cc2ccccc2n1C)C(=O)N[C@H](C#N)COCc1ccccc1 | 83 | < 1 | 47 | 82 | 1.4 | 7.7 | 51.1 | 30.1 |
| Cc1nc[nH]c1CC(=O)N[C@@H](CC(C)C)C(=O)N[C@H](C#N)COCc1ccccc1 | 110 | 24 | 130 | 396 | 0.2 | 4.3 | 11.3 | 4.6 |
| CC(C)C[C@H](NC(=O)C(C)(C)Oc1ccc(Cl)cc1)C(=O)N[C@H](C#N)COCc1ccccc1 | < 30 | < 1 | 52 | 141 | 3.1 | 13.6 | 3.5 | 10.1 |
| CC(C)C[C@H](NC(=O)OCc1ccccc1)C(=O)N[C@H](C#N)Cc1ccc(C(F)(F)F)cc1 | 8000 | 43 | > 10000 |  |  |  |  |  |
| CC(C)C[C@H](NC(=O)CN1CCC(c2ccccc2)CC1)C(=O)N[C@H](C#N)COCc1ccccc1 | 1200 | 83 | 140 |  |  |  |  |  |
| CC(C)C[C@H](NC(=O)OCc1ccccc1)C(=O)N[C@H](C#N)Cc1ccc(OCc2ccccc2)cc1 | > 10000 | > 1000 | > 10000 |  |  |  |  |  |
| CC(C)C[C@H](NC(=O)OCc1ccccc1)C(=O)N[C@H](C#N)Cc1ccc(OC(C)(C)C)cc1 | 1400 | 398 | > 10000 |  |  |  |  |  |
